The results in this text go back to ChEMBL document CHEMBL2375271, “Antiproliferative Homoisoflavonoids and Bufatrienolides from Urginea depressa” (J Nat Prod, 2013).

A value given as a limit tells only on which side of the number the result lay.

By IC50 is commonly meant the midpoint of a concentration-inhibition curve.

The subject of assay [1] is A2058. Kind of assay: Cytotoxicity against human A2058 cells assessed as growth inhibition after 96 hrs by CellTiter-Glo luminescence assay. Format: functional, cell-based. The following applies: A2058, 96 h. In short, it runs like this: (§1)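 Antiproliferative activity was determined against the A2058 melanoma and H522-T1 lung cancer cell lines.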
The nature of assay [2]: Cytotoxicity against human H522-T1 cells assessed as growth inhibition after 96 hrs by CellTiter-Glo luminescence assay. Format: functional, cell-based. The conditions noted are these: H522-T1, 96 h. A digest of the protocol: as §1
On the technique in general: In ATP-based viability assays light output follows the ATP content of the culture.

For assay [3], the system named is A2780. Kind of assay: Cytotoxicity against human A2780 cells assessed as growth inhibition. Format: functional, cell-based. In short, it runs like this:
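Drug-sensitive A2780 human ovarian cancer cell line; antiproliferative activity determined per a previously described protocol.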

Assay [4] relates to A2058. Briefly: Selectivity ratio of IC50 for human A2780 cells to IC50 for human A2058 cells. The format is functional.
Assay [5] concerns A2780. Briefly: Selectivity ratio of IC50 for human A2780 cells to IC50 for human H522-T1 cells. The format is functional.

`COc1ccc(C[C@H]2COc3cc(O)cc(O)c3C2=O)cc1`: the IC50 in assay [1] is over 10000 nM; in assay [2] it was over 10000 nM; in assay [3], 23000 nM.

Turning to `C[C@]12CC[C@H]3[C@@H](CCC4=C[C@@H](O[C@@H]5O[C@H](CO)[C@@H](O)[C@H](O)[C@H]5O)CC[C@@]43C=O)[C@@]1(O)CC[C@@H]2c1ccc(=O)oc1`, the IC50 in assay [1] came out at 48 nM; in assay [2], 34 nM; in assay [3], 24 nM.

Take `CC(=O)O[C@@H]1C[C@]2(O)[C@@H]3CCC4=C[C@@H](O[C@@H]5O[C@H](CO)[C@@H](O)[C@H](O)[C@H]5O)CC[C@]4(C=O)[C@H]3CC[C@]2(C)[C@H]1c1ccc(=O)oc1`: the IC50 in assay [1] was found to be 60 nM; in assay [2], 44 nM; in assay [3] it was 11 nM.

In the case of `C[C@@H]1O[C@@H](O[C@H]2[C@@H](O)[C@H](O[C@@H]3C=C4CC[C@@H]5[C@H](CC[C@]6(C)[C@@H](c7ccc(=O)oc7)CC[C@]56O)[C@@]4(C)CC3)O[C@@H](C)[C@@H]2O[C@@H]2O[C@H](CO)[C@@H](O)[C@H](O)[C@H]2O)[C@H](O)[C@H](O)[C@H]1O`, the IC50 in assay [1] came to 180 nM; in assay [2], 110 nM; in assay [3], 111 nM.

In the case of `C[C@@H]1O[C@@H](O[C@H]2[C@@H](O)[C@H](O[C@@H]3C=C4CC[C@@H]5[C@H](CC[C@]6(C)[C@@H](c7ccc(=O)oc7)CC[C@]56O)[C@@]4(C=O)CC3)O[C@@H](C)[C@@H]2O[C@@H]2O[C@H](CO)[C@@H](O)[C@H](O)[C@H]2O)[C@H](O)[C@H](O)[C@H]1O`, the values for the IC50 in assay [1], in assay [2] and in assay [3] were 76 nM, 51 nM and 41 nM, respectively.

As to `COc1ccc(C[C@@]2(O)COc3cc(OC)c(OC)c(OC)c3C2=O)cc1`, the IC50 in assay [1] was determined as 68 nM; in assay [2], 71 nM; in assay [3] it was 320 nM. In addition, the “Ratio IC50” value in assay [4] and in assay [5] was 5 each time.

Turning to `COc1cc2c(c(OC)c1OC)C(=O)[C@@](O)(Cc1ccc(O)cc1)CO2`, the IC50 is over 10000 nM in assay [1], 6780 nM in assay [2] and 3400 nM in assay [3].

As for `COc1ccc(C[C@H]2COc3cc(OC)c(OC)c(OC)c3C2=O)cc1`, the IC50 stood at 690 nM in assay [1], 740 nM in assay [2] and 1350 nM in assay [3].

`COc1cc2c(c(OC)c1OC)C(=O)[C@@](O)(Cc1ccc3c(c1)OCO3)CO2` [URGINEANIN D]: the values for the IC50 in assay [1], in assay [2] and in assay [3] were 380 nM, 430 nM and 350 nM, respectively.

`COc1cc2c(c(OC)c1OC)C(=O)[C@@H](Cc1ccc3c(c1)OCO3)CO2` [URGINEANIN E]: the IC50 in assay [1] is over 10000 nM; in assay [2] it was over 10000 nM; in assay [3] it was 1440 nM.

`CC[C@]1(O)C[C@@H]2CN(CCc3c([nH]c4ccccc34)[C@@](C(=O)OC)(c3cc4c(cc3OC)N(C)[C@H]3[C@@](O)(C(=O)OC)[C@H](OC(C)=O)[C@]5(CC)C=CCN6CC[C@]43[C@@H]65)C2)C1` [VINBLASTINE]: the IC50 in assay [1] turned out to be 3.7 nM; in assay [2], 5.2 nM.
